Converted amounts (≈) assume the structure as drawn.
Assays:
[1] = biological target: T1, DNA topoisomerase 1 (Homo sapiens) (UniProt P11387); test: Topoisomerase I […] was evaluated by Fluorescence assay using Ethidium Bromide after heat denaturation of pBR322 DNA at concentration 100 uM; conditions: Escherichia coli
T1 sequence (whole entry): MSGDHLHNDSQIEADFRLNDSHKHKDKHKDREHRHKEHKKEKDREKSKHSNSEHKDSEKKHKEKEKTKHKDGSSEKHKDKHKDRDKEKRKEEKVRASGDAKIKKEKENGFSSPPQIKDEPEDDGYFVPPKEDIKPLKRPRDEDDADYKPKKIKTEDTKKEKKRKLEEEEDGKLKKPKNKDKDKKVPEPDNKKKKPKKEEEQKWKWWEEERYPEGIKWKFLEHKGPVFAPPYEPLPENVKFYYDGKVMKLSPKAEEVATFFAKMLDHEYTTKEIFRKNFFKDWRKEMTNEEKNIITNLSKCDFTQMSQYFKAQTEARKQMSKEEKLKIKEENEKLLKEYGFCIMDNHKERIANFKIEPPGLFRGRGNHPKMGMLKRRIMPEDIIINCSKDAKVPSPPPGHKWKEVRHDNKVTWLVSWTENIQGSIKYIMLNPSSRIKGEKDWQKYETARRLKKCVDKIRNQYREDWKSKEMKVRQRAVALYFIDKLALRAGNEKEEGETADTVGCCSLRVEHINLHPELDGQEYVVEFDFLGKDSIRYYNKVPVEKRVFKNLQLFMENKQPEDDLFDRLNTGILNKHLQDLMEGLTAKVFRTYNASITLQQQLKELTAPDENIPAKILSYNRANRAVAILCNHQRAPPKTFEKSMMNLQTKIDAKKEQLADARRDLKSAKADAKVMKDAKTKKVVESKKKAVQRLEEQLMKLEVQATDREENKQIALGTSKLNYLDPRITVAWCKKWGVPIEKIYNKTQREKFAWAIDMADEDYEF
In short: (§1)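 0.25 µg pBR322 DNA incubated with ligand alone, no enzyme, 30 min at 37 °C. Ethidium bromide buffer added (0.5 µg/mL EtBr, 20 mM K₃PO₄, 0.5 mM EDTA, pH 12). Fluorescence measured at ex 525/em 600 nm before and after heat denaturation of DNA; percent change vs control.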

[2] = biological target: T1, DNA topoisomerase 1 (Homo sapiens); test: Topoisomerase I […] was evaluated by Fluorescence assay using Ethidium Bromide before heat denaturation of pBR322 DNA at concentration 100 uM; conditions: Escherichia coli; in short: as §1
[3] = biological target: T1, DNA topoisomerase 1 (Homo sapiens); test: Topoisomerase I […] was evaluated by Fluorescence assay using Ethidium Bromide before heat denaturation of pBR322 DNA at concentration 50 uM; conditions: Escherichia coli; in short: as §1
[4] = biological target: T1, DNA topoisomerase 1 (Homo sapiens); test: Topoisomerase I DNA relaxation activity was evaluated by Agarose Gel Electrophoresis test at concentration 100 uM; conditions: Escherichia coli
In short: (§2)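 Relaxation of 0.25 µg supercoiled pBR322 DNA by 0.5 unit topoisomerase I, 30 min at 37 °C with ligand (25–250 µM), final volume 10 µL. SDS-containing loading buffer added, further 30 min at 37 °C. Agarose gel run overnight, stained with ethidium bromide (0.5 µg/mL), photographed. Percent supercoiled DNA remaining by laser densitometry, scored in bands (<10% to 75–100%).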

[5] = biological target: T1, DNA topoisomerase 1 (Homo sapiens); test: Topoisomerase I DNA relaxation activity was evaluated by Fluorescence assay using Ethidium Bromide after heat denaturation of pBR322 DNA at concentration 50 uM; conditions: Escherichia coli
In short: (§3)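 0.25 µg pBR322 DNA with ligand plus topoisomerase I (0.5 unit), 30 min at 37 °C. Then ethidium bromide buffer added (0.5 µg/mL EtBr, 20 mM K₃PO₄, 0.5 mM EDTA, pH 12). Fluorescence read at ex 525/em 600 nm before and after heat denaturation of DNA; percent change vs control.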

[6] = In vitro cytotoxicity against KB cancer cell line (ATCC CCL 17).; format: cell-based; conditions: human, KB cancer cells (ATCC CCL 17); read-out: TD50 (the source's name)
In short: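 KB cells grown in Eagle's MEM with 10% calf serum, 37 °C, humidified 5% CO₂. Seeded at 3 × 10³ cells/mL, cultured 24 h, then compound added in triplicate at several concentrations for 3 days. TD50 is the concentration giving 50% reduction in cell count; average of ≥3 determinations.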

[7] = biological target: T1, DNA topoisomerase 1 (Homo sapiens); test: Topoisomerase I […] was evaluated by Fluorescence assay using Ethidium Bromide after heat denaturation of pBR322 DNA at concentration 250 uM; conditions: Escherichia coli; in short: as §1
[8] = biological target: T1, DNA topoisomerase 1 (Homo sapiens); test: Topoisomerase I DNA relaxation activity was evaluated by Agarose Gel Electrophoresis test at concentration 250 uM; conditions: Escherichia coli; in short: as §2
[9] = biological target: T1, DNA topoisomerase 1 (Homo sapiens); test: Topoisomerase I […] was evaluated by Fluorescence assay using Ethidium Bromide after heat denaturation of pBR322 DNA at concentration 25 uM; conditions: Escherichia coli; at 25 µM
In short: (§4)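 0.25 µg pBR322 DNA incubated with ligand for 30 min at 37 °C without topoisomerase I (DNA and compound only). Ethidium bromide buffer then added (0.5 µg/mL ethidium bromide, 20 mM K₃PO₄, 0.5 mM EDTA, pH 12). Fluorescence read at excitation 525 nm and emission 600 nm, before and after heat denaturation of the DNA. Reported as percent change from control.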

[10] = biological target: T1, DNA topoisomerase 1 (Homo sapiens); test: Topoisomerase I DNA relaxation activity was evaluated by Fluorescence assay using Ethidium Bromide before heat denaturation of pBR322 DNA at concentration 250 uM; conditions: Escherichia coli; in short: as §3
[11] = biological target: T1, DNA topoisomerase 1 (Homo sapiens); test: Topoisomerase I DNA relaxation activity was evaluated by Fluorescence assay using Ethidium Bromide before heat denaturation of pBR322 DNA at concentration 25 uM; conditions: Escherichia coli; at 25 µM
In short: (§5)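 0.25 µg pBR322 DNA incubated with ligand and topoisomerase I (0.5 unit) for 30 min at 37 °C. Ethidium bromide buffer then added (0.5 µg/mL ethidium bromide, 20 mM K₃PO₄, 0.5 mM EDTA, pH 12). Fluorescence read at excitation 525 nm and emission 600 nm, before and after heat denaturation of the DNA. Reported as percent change from control.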

[12] = biological target: T1, DNA topoisomerase 1 (Homo sapiens); test: Topoisomerase I DNA relaxation activity was evaluated by Agarose Gel Electrophoresis test at concentration 25 uM; conditions: Escherichia coli; at 25 µM
In short: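 0.25 µg supercoiled pBR322 DNA and 0.5 unit topoisomerase I incubated with ligand for 30 min at 37 °C (10 µL final). Equal volume loading buffer with SDS added, a further 30 min at 37 °C, agarose gel run overnight, ethidium bromide stained. Supercoiled DNA remaining quantified by laser densitometry of the photographed gel. Scored as % inhibition bands (<10% to 75-100%).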

[13] = biological target: T1, DNA topoisomerase 1 (Homo sapiens); test: Topoisomerase I […] was evaluated by Fluorescence assay using Ethidium Bromide before heat denaturation of pBR322 DNA at concentration 25 uM; conditions: Escherichia coli; at 25 µM; in short: as §4
[14] = biological target: T1, DNA topoisomerase 1 (Homo sapiens); test: Topoisomerase I DNA relaxation activity was evaluated by Fluorescence assay using Ethidium Bromide after heat denaturation of pBR322 DNA at concentration 100 uM; conditions: Escherichia coli; in short: as §3
[15] = biological target: T1, DNA topoisomerase 1 (Homo sapiens); test: Topoisomerase I […] was evaluated by Fluorescence assay using Ethidium Bromide before heat denaturation of pBR322 DNA at concentration 250 uM; conditions: Escherichia coli; in short: as §1
[16] = biological target: T1, DNA topoisomerase 1 (Homo sapiens); test: Topoisomerase I DNA relaxation activity was evaluated by Fluorescence assay using Ethidium Bromide after heat denaturation of pBR322 DNA at concentration 250 uM; conditions: Escherichia coli; in short: as §3
[17] = biological target: T1, DNA topoisomerase 1 (Homo sapiens); test: Topoisomerase I […] was evaluated by Fluorescence assay using Ethidium Bromide after heat denaturation of pBR322 DNA at concentration 50 uM; conditions: Escherichia coli; in short: as §1
[18] = biological target: T1, DNA topoisomerase 1 (Homo sapiens); test: Topoisomerase I DNA relaxation activity was evaluated by Fluorescence assay using Ethidium Bromide before heat denaturation of pBR322 DNA at concentration 50 uM; conditions: Escherichia coli; in short: as §3
[19] = biological target: T1, DNA topoisomerase 1 (Homo sapiens); test: Topoisomerase I DNA relaxation activity was evaluated by Agarose Gel Electrophoresis test at concentration 50 uM; conditions: Escherichia coli; in short: as §2
[20] = biological target: T1, DNA topoisomerase 1 (Homo sapiens); test: Topoisomerase I DNA relaxation activity was evaluated by Fluorescence assay using Ethidium Bromide after heat denaturation of pBR322 DNA at concentration 25 uM; conditions: Escherichia coli; at 25 µM; in short: as §5
[21] = biological target: T1, DNA topoisomerase 1 (Homo sapiens); test: Topoisomerase I DNA relaxation activity was evaluated by Fluorescence assay using Ethidium Bromide before heat denaturation of pBR322 DNA at concentration 100 uM; conditions: Escherichia coli; in short: as §3
[22] = biological target: T1, DNA topoisomerase 1 (Homo sapiens); conditions: Escherichia coli; at 25 µM
[23] = biological target: T1, DNA topoisomerase 1 (Homo sapiens); conditions: Escherichia coli; at 25 µM; remark: listed apart in the source

| Structure (SMILES) | Change [1] [%] | Change [2] [%] | Change [3] [%] | inhibition [4] [%] | Change [5] [%] | CC50 [6] [µg/mL] | Change [7] [%] | inhibition [8] [%] | Change [9] [%] | Change [10] [%] | Change [11] [%] | inhibition [12] [%] | Change [13] [%] | Change [14] [%] | Change [15] [%] | Change [16] [%] | Change [17] [%] | Change [18] [%] | inhibition [19] [%] | Change [21] [%] | further results |
| --- | --- | --- | --- | --- | --- | --- | --- | --- | --- | --- | --- | --- | --- | --- | --- | --- | --- | --- | --- | --- | --- |
| CN(C)CCCNC(=O)c1cc(NC(=O)c2cc(NC(=O)c3cc(NC(=O)Cn4cc(C5=C(c6c[nH]c7ccccc67)C(=O)NC5=O)c5ccccc54)cn3C)cn2C)cn1C | 13 | 24 | 26 | 75 | 7 | > 100 | 4 | 100 | 6 | 14 | 11 | 25 | 28 | 15 | 28 | 13 | 15 | 15 | 50 | 20 | Change [20]: 3% |
| CN(C)CCCNC(=O)c1cc(NC(=O)c2cc(NC(=O)Cn3cc(C4=C(c5c[nH]c6ccccc56)C(=O)NC4=O)c4ccccc43)cn2C)cn1C | 12 | 21 | 14 | 50 | 4 | 92.3 (≈ 129 µM) | 14 | 75 | 5 | 14 | 7 | < 10 | 2 | 15 | 32 | 9 | 3 | 10 | 25 | 18 | Change [20]: 3% |
| COC(=O)c1cc(NC(=O)c2cc(NC(=O)c3cc(NC(=O)Cn4cc(C5=C(c6c[nH]c7ccccc67)C(=O)NC5=O)c5ccccc54)cn3C)cn2C)cn1C | 17 | 33 | 25 | 0 | 9 | 77.3 (≈ 101 µM) | 20 | 0 | 14 | 36 | 1 | 0 | 11 | 0 | 52 | 3 | 17 | 9 | 0 | 15 | Change [20]: 6% |
| COC(=O)c1cc(NC(=O)c2cc(NC(=O)Cn3cc(C4=C(c5c[nH]c6ccccc56)C(=O)NC4=O)c4ccccc43)cn2C)cn1C | 15 | 2 | 3 | 0 | 7 | 58 (≈ 90.1 µM) | 10 | 0 | 4 | 24 | 3 | 0 | 5 | 12 | 33 | 3 | 15 | 2 | 0 | 1 | Change [20]: 13% |
| CN(C)CCCNC(=O)c1cc(NC(=O)Cn2cc(C3=C(c4c[nH]c5ccccc45)C(=O)NC3=O)c3ccccc32)cn1C | 3 | 6 | 1 | < 10 | 0 | 84 (≈ 142 µM) | 2 | 25 | 12 | 10 | – | 0 | 1 | 0 | 18 | 3 | 7 | 5 | 0 | 6 | Change [22]: 6%; Change [23]: 3% |
| CC[C@@]1(O)C(=O)OCc2c1cc1n(c2=O)Cc2cc3ccccc3nc2-1 [CAMPTOTHECIN] | – | – | – | – | 7 | 0.01 (≈ 0.0287 µM) | – | – | – | – | – | – | – | 3 | – | – | – | 12 | – | 3 | Change [22]: 7%; Change [23]: 6% |
